A short description of series [1]: Circular dichroism of AKB peptides. Conditions: 0.1 M Tris pH 8.5, Jasco J-810. The class given is physicochemical.
Another series relates to PKA-RIβ. Briefly: Confocal colocalization with PKA-RIβ-mKO2 in HeLa cells. The class given is cell-based. Particulars: transfected, confocal, unstimulated. In outline: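 HeLa cells co-expressed GFP-tagged smAKAP (wild type, S66E or S66D) with mKO2-tagged PKA-RIα or RIβ. Cells were washed in ice-cold PBS, fixed in ice-cold 4% formaldehyde in PBS, washed twice and imaged by confocal microscopy through a 63× oil objective. Stimulated cells received calyculin A plus 8-CPT-cAMP and were imaged live.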

For another series, the system named is PKA-RIα. Briefly: Confocal colocalization with PKA-RIα in HeLa cells. The class given is cell-based. Particulars: transfected, confocal, PKA-RIα-mCherry.
Another series deals with PKG Iα. Kind of series: 32P phosphorylation assay with PKG Iα. It counts as biochemical. Conditions: PKG Iα 20 nM, pH 7.5; n = 3. In outline:
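Substrate was His-tagged human smAKAP (wild type, or S66D with PKA-Cα) at 10 μM. It was incubated with 20 nM recombinant kinase in 50 mM MOPS pH 7.5 containing 10 mM MgCl2, 200 μM ATP and [32P]ATP. Aliquots were quenched in 30% acetic acid at 0, 5, 10 and 15 min. Results are means ± SD of 3 independent experiments.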

The next series deals with PKA:AKAP interaction. Particulars: through an allosteric effect away from the D/D domain; ref [32]; cited from earlier work.

These results are taken from publication PMC4980077 (The FEBS journal, 2016).

Entries after “also recorded” stand apart in the source; their conditions may differ.

On to IVILEYAHRLDQDILCDALQQWAC [AKB-S66D], for which the “secondary structure by CD” value in series [1] is given as “no secondary structure”. Consider IVILEYAHRLEQDILCDALQQWAC [AKB-S66E], for which the “secondary structure by CD” value in series [1] is listed as “no secondary structure”. As to “smAKAP-wt-GFP: wild-type smAKAP GFP fusion expressed in transfected cells”, the “colocalization with PKA-RIβ-mKO2” value with PKA-RIβ is “strong colocalization along the plasma membrane; also recorded: colocalization at the plasma membrane”. For the same compound, in the series with PKA-RIα, the “colocalization with PKA-RIα” value is recorded as “strong colocalization along the plasma membrane”. Regarding IVILEYAHRLpSQDILCDALQQWAC [AKB-pSer66], the “secondary structure by CD” value in series [1] is recorded as “no secondary structure”. On to “His6-smAKAP: recombinant human His-tagged smAKAP (wt), called smAKAP-wt in the phosphorylation assay”, for which the “phosphorylation by PKG Iα compared with PKA” value in the series on PKG Iα is “only PKA phosphorylated”.

`Nc1cc(Cc2ccc(O)c(N)c2)ccc1O` [FMP-API-1]: the “inhibition of PKA binding to AKAPs” value with PKA:AKAP interaction was “inhibit the binding of PKA to AKAPs”. Take IVILEYAHRLSQDILCDALQQWAC [AKB-wt]: the “α-helix propensity by CD” value in series [1] was ~ 45%.
